Source: ChEMBL document CHEMBL2380298, “Synthesis and antimicrobial activity of novel amphiphilic aromatic amino alcohols” (2013)

Tests used:
Format in all cases: functional
[1] = tested on: Staphylococcus epidermidis; assay: Antimicrobial activity against Staphylococcus epidermidis ATCC 12228 by broth dilution method; conditions: for MIC: Staphylococcus epidermidis, ATCC 12228
Staphylococcus aureus [2] = assay: Antimicrobial activity against Staphylococcus aureus ATCC 29213 by broth dilution method; conditions: for MIC: Staphylococcus aureus, ATCC 29213
Candida parapsilosis = assay: Antimicrobial activity against Candida parapsilosis ATCC 90030 by broth dilution method; conditions: Lodderomyces parapsilosis
Nakaseomyces glabratus = assay: Antimicrobial activity against Candida glabrata ATCC 18804 by broth dilution method
Candida tropicalis = assay: Antimicrobial activity against Candida tropicalis ATCC 750 by broth dilution method
Pseudomonas aeruginosa = assay: Antimicrobial activity against Pseudomonas aeruginosa ATCC 27853 by broth dilution method
Escherichia coli [3] = assay: Antimicrobial activity against Escherichia coli ATCC 11229 by broth dilution method; conditions: for MIC: Escherichia coli, ATCC 11229
Staphylococcus aureus [4] = assay: Bactericidal activity against methicillin-resistant Staphylococcus aureus clinical isolate 264 after 24 hrs; conditions: isolate 264, 24 h
In short: (§1)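 Bactericidal concentration: 0.1 ml from wells at the MIC dilution and the dilutions on either side was streaked onto tryptic soy agar and incubated 24 h. It was taken as the lowest drug concentration giving no growth (100% killing).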

Staphylococcus aureus [5] = assay: Bactericidal activity against methicillin-resistant Staphylococcus aureus clinical isolate 260 after 24 hrs; conditions: isolate 260, 24 h; in short: as §1
Staphylococcus aureus [6] = assay: Bactericidal activity against methicillin-resistant Staphylococcus aureus clinical isolate 259 after 24 hrs; conditions: isolate 259, 24 h; in short: as §1
Staphylococcus aureus [7] = assay: Bactericidal activity against methicillin-resistant Staphylococcus aureus clinical isolate 257 after 24 hrs; conditions: isolate 257, 24 h; in short: as §1
Staphylococcus aureus [8] = assay: Bactericidal activity against methicillin-resistant Staphylococcus aureus clinical isolate 255 after 24 hrs; conditions: isolate 255, 24 h; in short: as §1
Staphylococcus aureus [9] = assay: Bactericidal activity against methicillin-resistant Staphylococcus aureus clinical isolate 238 after 24 hrs; conditions: isolate 238, 24 h; in short: as §1
Staphylococcus aureus [10] = assay: Bactericidal activity against methicillin-resistant Staphylococcus aureus clinical isolate 237 after 24 hrs; conditions: isolate 237, 24 h; in short: as §1
Staphylococcus aureus [11] = assay: Bactericidal activity against methicillin-resistant Staphylococcus aureus clinical isolate 236 after 24 hrs; conditions: isolate 236, 24 h; in short: as §1
Staphylococcus aureus [12] = assay: Bactericidal activity against methicillin-resistant Staphylococcus aureus clinical isolate 235 after 24 hrs; conditions: isolate 235, 24 h; in short: as §1
Staphylococcus aureus [13] = assay: Bactericidal activity against methicillin-resistant Staphylococcus aureus clinical isolate 232 after 24 hrs; conditions: isolate 232, 24 h; in short: as §1
Staphylococcus aureus [14] = assay: Bactericidal activity against methicillin-resistant Staphylococcus aureus clinical isolate 231 after 24 hrs; conditions: isolate 231, 24 h; in short: as §1
Staphylococcus aureus [15] = assay: Bactericidal activity against methicillin-resistant Staphylococcus aureus clinical isolate 225 after 24 hrs; conditions: isolate 225, 24 h; in short: as §1
Staphylococcus aureus [16] = assay: Bactericidal activity against methicillin-resistant Staphylococcus aureus clinical isolate 218 after 24 hrs; conditions: isolate 218, 24 h; in short: as §1
Staphylococcus aureus [17] = assay: Bactericidal activity against methicillin-resistant Staphylococcus aureus clinical isolate 212 after 24 hrs; conditions: isolate 212, 24 h; in short: as §1
Escherichia coli [18] = assay: Bactericidal activity against Escherichia coli ATCC 11229 after 24 hrs; conditions: ATCC 11229, 24 h
In short: (§2)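 MBC: after MIC determination, 0.1 ml from the MIC well and from two dilutions either side streaked on tryptic soy agar, incubated 24 h; MBC taken as lowest concentration giving no growth (100% kill).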

[19] = tested on: Staphylococcus epidermidis; assay: Bactericidal activity against Staphylococcus epidermidis ATCC 12228 after 24 hrs; conditions: ATCC 12228, 24 h; in short: as §2
Staphylococcus aureus [20] = assay: Bactericidal activity against Staphylococcus aureus ATCC 29213 after 24 hrs; conditions: ATCC 29213, 24 h; in short: as §1
Candida albicans = assay: Antimicrobial activity against Candida albicans ATCC 22019 by broth dilution method
Staphylococcus aureus [21] = assay: Antimicrobial activity against methicillin-resistant Staphylococcus aureus clinical isolate by broth dilution method
Staphylococcus aureus [22] = assay: Antimicrobial activity against methicillin-resistant Staphylococcus aureus clinical isolate 264 by broth dilution method
Staphylococcus aureus [23] = assay: Antimicrobial activity against methicillin-resistant Staphylococcus aureus clinical isolate 260 by broth dilution method
Staphylococcus aureus [24] = assay: Antimicrobial activity against methicillin-resistant Staphylococcus aureus clinical isolate 257 by broth dilution method
Staphylococcus aureus [25] = assay: Antimicrobial activity against methicillin-resistant Staphylococcus aureus clinical isolate 259 by broth dilution method
Staphylococcus aureus [26] = assay: Antimicrobial activity against methicillin-resistant Staphylococcus aureus clinical isolate 238 by broth dilution method
Staphylococcus aureus [27] = assay: Antimicrobial activity against methicillin-resistant Staphylococcus aureus clinical isolate 255 by broth dilution method
Staphylococcus aureus [28] = assay: Antimicrobial activity against methicillin-resistant Staphylococcus aureus clinical isolate 237 by broth dilution method
Staphylococcus aureus [29] = assay: Antimicrobial activity against methicillin-resistant Staphylococcus aureus clinical isolate 236 by broth dilution method
Staphylococcus aureus [30] = assay: Antimicrobial activity against methicillin-resistant Staphylococcus aureus clinical isolate 235 by broth dilution method
Staphylococcus aureus [31] = assay: Antimicrobial activity against methicillin-resistant Staphylococcus aureus clinical isolate 232 by broth dilution method
Staphylococcus aureus [32] = assay: Antimicrobial activity against methicillin-resistant Staphylococcus aureus clinical isolate 227 by broth dilution method
Staphylococcus aureus [33] = assay: Antimicrobial activity against methicillin-resistant Staphylococcus aureus clinical isolate 231 by broth dilution method
Staphylococcus aureus [34] = assay: Antimicrobial activity against methicillin-resistant Staphylococcus aureus clinical isolate 225 by broth dilution method
Staphylococcus aureus [35] = assay: Antimicrobial activity against methicillin-resistant Staphylococcus aureus clinical isolate 215 by broth dilution method
Staphylococcus aureus [36] = assay: Antimicrobial activity against methicillin-resistant Staphylococcus aureus clinical isolate 218 by broth dilution method
Staphylococcus aureus [37] = assay: Antimicrobial activity against methicillin-resistant Staphylococcus aureus clinical isolate 212 by broth dilution method
Staphylococcus aureus [38] = assay: Antimicrobial activity against methicillin-resistant Staphylococcus aureus clinical isolate 207 by broth dilution method
Staphylococcus aureus [39] = assay: Antimicrobial activity against methicillin-resistant Staphylococcus aureus clinical isolate 205 by broth dilution method
Staphylococcus aureus [40] = assay: Antimicrobial activity against methicillin-resistant Staphylococcus aureus clinical isolate 195 by broth dilution method
Staphylococcus aureus [41] = assay: Antimicrobial activity against methicillin-resistant Staphylococcus aureus clinical isolate 178 by broth dilution method
Staphylococcus aureus [42] = assay: Antimicrobial activity against methicillin-resistant Staphylococcus aureus clinical isolate 176 by broth dilution method

## CCCCOc1ccc(CNC(CO)(CO)CO)cc1.Cl
[1]
  -logMIC: 2.79
  MIC: 512 µg/mL
Staphylococcus aureus [2]
  -logMIC: 2.49
  MIC: 1020 µg/mL
Candida parapsilosis
  MIC: > 512 µg/mL
Nakaseomyces glabratus
  MIC: 512 µg/mL
Candida tropicalis
  MIC: > 512 µg/mL
Pseudomonas aeruginosa
  MIC: 512 µg/mL
Escherichia coli [3]
  -logMIC: 2.49
  MIC: 1020 µg/mL

## CCCCCCOc1ccc(CNC(CO)(CO)CO)cc1.Cl
[1]
  -logMIC: 3.43
  MIC: 128 µg/mL
Staphylococcus aureus [2]
  -logMIC: 3.45
  MIC: 128 µg/mL
Candida parapsilosis
  MIC: > 512 µg/mL
Nakaseomyces glabratus
  MIC: 256 µg/mL
Candida tropicalis
  MIC: > 512 µg/mL
Pseudomonas aeruginosa
  MIC: 512 µg/mL
Escherichia coli [3]
  -logMIC: 3.13
  MIC: 256 µg/mL

## CCCCCCCCOc1ccc(CNC(CO)(CO)CO)cc1.Cl
[1]
  -logMIC: 4.37
  MIC: 16 µg/mL
Staphylococcus aureus [2]
  -logMIC: 3.67
  MIC: 8 µg/mL
Staphylococcus aureus [4]
  MBC: 64 µg/mL
Staphylococcus aureus [5]
  MBC: 32 µg/mL
Staphylococcus aureus [6]
  MBC: 8 µg/mL
Staphylococcus aureus [7]
  MBC: 8 µg/mL
Staphylococcus aureus [8]
  MBC: 8 µg/mL
Staphylococcus aureus [9]
  MBC: 16 µg/mL
Staphylococcus aureus [10]
  MBC: 16 µg/mL
Staphylococcus aureus [11]
  MBC: 32 µg/mL
Staphylococcus aureus [12]
  MBC: 32 µg/mL
Staphylococcus aureus [13]
  MBC: 16 µg/mL
Staphylococcus aureus [14]
  MBC: 16 µg/mL
Staphylococcus aureus [15]
  MBC: 512 µg/mL
Staphylococcus aureus [16]
  MBC: 128 µg/mL
Staphylococcus aureus [17]
  MBC: 128 µg/mL
Escherichia coli [18]
  MBC: 32 µg/mL
[19]
  MBC: 128 µg/mL
Staphylococcus aureus [20]
  MBC: 32 µg/mL
Candida parapsilosis
  MIC: 32 µg/mL
Nakaseomyces glabratus
  MIC: 8 µg/mL
Candida albicans
  MIC: 4 µg/mL
Candida tropicalis
  MIC: 32 µg/mL
Staphylococcus aureus [21]
  -logMIC: 4.287
Staphylococcus aureus [21]; Staphylococcus aureus
  MIC50: 16 µg/mL
  MIC90: 64 µg/mL
Staphylococcus aureus [22]
  MIC: 8 µg/mL
Staphylococcus aureus [23]
  MIC: 16 µg/mL
Staphylococcus aureus [24]
  MIC: 8 µg/mL
Staphylococcus aureus [25]
  MIC: 8 µg/mL
Staphylococcus aureus [26]
  MIC: 16 µg/mL
Staphylococcus aureus [27]
  MIC: 8 µg/mL
Staphylococcus aureus [28]
  MIC: 16 µg/mL
Staphylococcus aureus [29]
  MIC: 16 µg/mL
Staphylococcus aureus [30]
  MIC: 16 µg/mL
Staphylococcus aureus [31]
  MIC: 16 µg/mL
Staphylococcus aureus [32]
  MIC: 32 µg/mL
Staphylococcus aureus [33]
  MIC: 16 µg/mL
Staphylococcus aureus [34]
  MIC: 128 µg/mL
Staphylococcus aureus [35]
  MIC: 16 µg/mL
Staphylococcus aureus [36]
  MIC: 16 µg/mL
Staphylococcus aureus [37]
  MIC: 32 µg/mL
Staphylococcus aureus [38]
  MIC: 64 µg/mL
Staphylococcus aureus [39]
  MIC: 16 µg/mL
Staphylococcus aureus [40]
  MIC: 32 µg/mL
Staphylococcus aureus [41]
  MIC: 128 µg/mL
Staphylococcus aureus [42]
  MIC: 32 µg/mL
Pseudomonas aeruginosa
  MIC: > 256 µg/mL
Escherichia coli [3]
  -logMIC: 4.06
  MIC: 32 µg/mL
